# Experimental data from article PMC2807935 (Naunyn-Schmiedeberg's Archives of Pharmacology, 2010).
# Values joined by “and” are separate entries in the source; they are usually repeats but may differ in a detail not shown here. Equal values may be shown once.
# What was measured:
# [1] = Pharmacokinetics of oral etoricoxib in plasma, CSF and tissue exudate; type: in vivo, human; conditions: for Tmax: t max
# plasma proteins = conditions: ref Agrawal et al. [2003b]; cited from earlier work
# [2] = post-dose, monkeys; ref Riendeau et al. [2001]; cited from earlier work
# COX-2 = conditions: after a single dose of 120 mg; ref Dallob et al. [2003]; cited from earlier work
# [3] = Secondary clinical parameters: pain scores, analgesic consumption, side effects; type: in vivo, human
# [4] = system: PGE2 production in tissue; assay: PGE2 concentrations in tissue exudate; type: in vivo, human
# Summary of the method: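 Patients given oral 120 mg or placebo at 7.00 am on postoperative day 1 after non-cemented hip arthroplasty. Hip drain emptied 1 h before each scheduled time (0, 1, 3, 8, 12, 24 h), then exudate collected over 60 min. Exudate centrifuged, supernatant frozen at −30°C. PGE2 measured by enzyme immunoassay (LOQ 15 pg/mL). Times are collection-interval midpoints; changes expressed versus baseline.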
# [5] = cited from earlier work
# [6] = at 200 mg; ref Brune and Hinz [2004]; Hinz et al. [2007]; cited from earlier work
# [7] = patient R02, 50% of peak concentrations
# [8] = patient R06, 50% of peak concentrations
smiles,measurement,setting,value
Cc1ccc(-c2ncc(Cl)cc2-c2ccc(S(C)(=O)=O)cc2)cn1 [etoricoxib],CSF concentration,[1]; 1 h later than in plasma,> 29 ng/mL
same,CSF concentration at 1 h as part of the peak CSF concentration,[1]; 1 h post-dose,34%
same,Etoricoxib in tissue exudate,[1]; 2.5 h,virtually no drug detected
same,Concentration in CSF as fraction of that in plasma at corresponding times,[1]; AUC0–24h and max. concentration ratios,1/20
same,Cmax,"[1]; CSF, n = 5, mean (± SD)",68.4 (30.6) ng/mL
same,Time to plateau in plasma and CSF,[1]; both compartments,about 2 h
same,Plasma concentration,[1]; during the first hour after 120 mg oral,> 360 ng/mL
same,Cmax,"[1]; human, CSF, oral, 120 mg, c max, n = 5, mean (± SD)",~70 ng/mL
same,Tmax,"[1]; human, CSF, oral, 120 mg, n = 5, median (range)",8 h
same,AUC(0-t),"[1]; human, CSF, po, 120 mg, AUC0–24h, n = 5, 120 mg oral, mean (± SD)",955 ng·h/mL
same,Kp at 8 h,"[1]; human, CSF/plasma, oral, 120 mg, CSF/plasma conc. ratio at t max, n = 5, mean (± SD), at 8 h",0.06
same,Kp,"[1]; human, CSF/unbound plasma, oral, 120 mg, CSF/plasma ratio of the unbound fractions (CSF/Pu), at equilibrium (2–24 h), estimated",~0.56
same,Cmax,"[1]; human, plasma, oral, 120 mg, c max, plasma, n = 5 subgroup, mean (± SD)",1440 ng/mL
same,Cmax,"[1]; human, plasma, oral, 120 mg, c max, n = 8 (all patients), mean (± SD)",1740 ng/mL
same,Tmax,"[1]; human, plasma, oral, 120 mg, plasma, n = 5 subgroup, median (range)",4 h
same,Tmax,"[1]; human, plasma, oral, 120 mg, n = 8 (all patients), median (range)",3 h
same,Individual CSF lag times with respect to (50%) peak plasma concentration,[1]; in all but one case,≤ 2 h
same,Time to meaningful (COX-2 inhibitory) CSF concentrations,[1]; in nearly all patients,≤ 2 h
same,Max. CSF/plasma conc. ratio,"[1]; individual maximal concentration ratios, between 3 and 12 h, mean ± SD, n = 5",7.3 (2.1) %
same,Time of peak CSF concentration,"[1]; mean concentration-time curve, CSF",8 h
same,Lag time plasma vs. CSF,[1]; mean of patients,2 h
same,Lag time plasma vs. tissue exudate,[1]; mean of patients,3.8 h
same,Lag time plasma vs. tissue exudate,"[1]; median of patients, without correction for the delay of sampling",4 h
same,CSF/plasma ratio AUC0–24h,"[1]; n = 5, mean (range) of individual ratios",4.4% and 4.4 (2–7) %
same,CSF/plasma conc. ratio at t max,"[1]; n = 5, mean (± SD), at 8 h",6.3 (2.0) %
same,t max for CSF/plasma conc. ratio,"[1]; n = 5, median (range)",8 (3–12) h
same,Lag time plasma vs. CSF,"[1]; patient R01, 50% of peak concentrations",1 h
same,Lag time plasma vs. tissue exudate,"[1]; patient R01, with respect to 50% of peak concentrations",4 h
same,Lag time plasma vs. CSF,[1]; [7],2 h
same,Lag time plasma vs. tissue exudate,[1]; [7],4 h
same,Lag time plasma vs. CSF,"[1]; patient R05, in brackets: invalid data due to missing values",(2) h
same,Lag time plasma vs. CSF,[1]; [8],0 h
same,Lag time plasma vs. tissue exudate,[1]; [8],1.5 h
same,Lag time plasma vs. tissue exudate,"[1]; patient R07, 50% of peak concentrations",6.5 h
same,Lag time plasma vs. CSF,"[1]; patient R07, in brackets: invalid data due to missing values",(3) h
same,Lag time plasma vs. CSF,"[1]; patient R09, 50% of peak concentrations",7 h
same,CSF peak concentration,"[1]; patient R09, 8 h post-medication",108 ng/mL
same,Median CSF lag time with respect to 50% of the peak concentration in plasma,[1]; patient R09 not included,0.5 h
same,Range of CSF lag time with respect to 50% of the peak concentration in plasma,[1]; patient R09 not included,0 to 2 h
same,Lag time plasma vs. tissue exudate,"[1]; patient R10, 50% of peak concentrations",3 h
same,Lag time plasma vs. CSF,"[1]; patient R10, in brackets: invalid data due to missing values",(0) h
same,Lag time plasma vs. CSF,"[1]; patient R12, 50% of peak concentrations",0 h
same,Bound to plasma proteins,plasma proteins,92%
same,Onset of antipyretic action,[2],about 2 h
same,Ex vivo whole blood IC50 of COX-2 inhibition,COX-2,about 360 ng/mL
same,Perioperative side effects,[3]; 120 mg oral on postoperative day 1,no perioperative side effects related to the administration of etoricoxib
same,Postoperative pain and opioid consumption versus placebo,"[3]; both groups received standard IT and parenteral pain medication, study not designed to detect differences",no meaningful differences
same,"PGE2 concentration in tissue exudate, overall for all values (PGE2 Hip, n = 88)","[4]; 120 mg etoricoxib oral, day 1 post-surgery, n = 8, mean (SD)",11.9 (10.2) ng/mL
same,PGE2 concentration in tissue exudate,"[4]; 0.5 h after 120 mg oral, midpoint of collection interval, mean (SD)",18.1 (8.8) ng/mL
same,PGE2 concentration in tissue exudate,"[4]; 1.5 h after 120 mg oral, mean (SD)",24.4 (10.5) ng/mL
same,PGE2 concentration in tissue exudate,"[4]; 2.5 h after 120 mg oral, mean (SD)",20.9 (16.1) ng/mL
same,PGE2 concentration in tissue exudate,"[4]; 5.0 h after 120 mg oral, mean (SD)",16.9 (13.6) ng/mL
same,PGE2 concentration in tissue exudate,"[4]; 7.5 h after 120 mg oral, mean (SD)",12.1 (9.3) ng/mL
same,PGE2 concentration in tissue exudate,"[4]; 9.5 h after 120 mg oral, mean (SD)",7.9 (6.0) ng/mL
same,PGE2 concentration in tissue exudate,"[4]; 11.5 h after 120 mg oral, mean (SD)",6.4 (5.1) ng/mL
same,PGE2 concentration in tissue exudate,"[4]; 17.5 h after 120 mg oral, mean (SD)",6.2 (6.2) ng/mL
same,PGE2 concentration in tissue exudate,"[4]; 23.5 h after 120 mg oral, mean (SD)",2.3 (0.7) ng/mL
same,Duration of the significant PGE2 difference to placebo,[4]; till the end of the observation period,18 h
same,PGE2 concentration in tissue exudate,"[4]; time point Pre (baseline), n = 8, mean (SD)",7.7 (5.4) ng/mL
same,Time after medication at which the PGE2 difference to placebo became significant,"[4]; tissue exudate samples, material produced about 2 h after medication",5 h
same,Time after administration within which etoricoxib interferes with surgical pain,"[5]; patients, ref Clarke et al. [2009]",≤ 2 h
same,Time after surgery before which etoricoxib was not analgesic,"[5]; thyroid surgery, ref Smirnov et al. [2008]",≥ 6 h
Cc1ccc(-c2cc(C(F)(F)F)nn2-c2ccc(S(N)(=O)=O)cc2)cc1 [celecoxib],Bioavailability,[6],20–60%
